The structures appear in SMILES notation.

This passage reports RIC50 and IC50 results from ChEMBL document CHEMBL1143610, “Applying linear interaction energy method for rational design of noncompetitive allosteric inhibitors of the sarco- and endoplasmic reticulum calcium-ATPase” (J Med Chem, 2005).

Test [1] addresses T1, Sarcoplasmic/endoplasmic reticulum calcium ATPase 1 (Homo sapiens, UniProt O14983). In words: Inhibitory potency against sarco- endoplasmic reticulum calcium-ATPase in relative to thapsigargin (Experimental).
Target sequence in this assay (O14983 whole entry, looked up): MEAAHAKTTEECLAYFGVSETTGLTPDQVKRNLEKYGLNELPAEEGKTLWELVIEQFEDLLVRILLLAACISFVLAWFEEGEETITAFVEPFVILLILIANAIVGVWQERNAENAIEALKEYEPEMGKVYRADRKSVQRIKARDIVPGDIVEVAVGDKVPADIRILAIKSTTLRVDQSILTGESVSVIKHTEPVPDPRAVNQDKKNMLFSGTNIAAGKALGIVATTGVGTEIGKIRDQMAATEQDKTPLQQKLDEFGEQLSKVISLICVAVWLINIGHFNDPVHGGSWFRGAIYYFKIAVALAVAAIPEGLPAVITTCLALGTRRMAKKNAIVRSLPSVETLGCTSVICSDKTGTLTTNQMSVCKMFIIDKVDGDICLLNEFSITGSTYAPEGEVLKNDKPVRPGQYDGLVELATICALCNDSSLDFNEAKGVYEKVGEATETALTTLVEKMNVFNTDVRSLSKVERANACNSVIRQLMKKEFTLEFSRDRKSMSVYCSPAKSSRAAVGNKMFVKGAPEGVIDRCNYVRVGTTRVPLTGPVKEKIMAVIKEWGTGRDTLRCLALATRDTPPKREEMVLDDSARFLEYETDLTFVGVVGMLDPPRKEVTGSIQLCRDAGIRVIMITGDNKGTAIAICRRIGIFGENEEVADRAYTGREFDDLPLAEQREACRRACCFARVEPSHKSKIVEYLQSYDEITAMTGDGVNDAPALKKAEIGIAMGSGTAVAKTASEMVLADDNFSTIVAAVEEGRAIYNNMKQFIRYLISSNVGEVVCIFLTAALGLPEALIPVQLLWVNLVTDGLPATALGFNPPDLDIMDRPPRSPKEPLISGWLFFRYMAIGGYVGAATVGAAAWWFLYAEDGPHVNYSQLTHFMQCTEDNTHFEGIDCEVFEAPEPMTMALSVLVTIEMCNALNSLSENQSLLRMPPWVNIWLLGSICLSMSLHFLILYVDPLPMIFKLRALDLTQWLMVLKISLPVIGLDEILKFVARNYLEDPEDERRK
The target of test [2] is T1, Sarcoplasmic/endoplasmic reticulum calcium ATPase 1. In words: Inhibitory potency against sarco- endoplasmic reticulum calcium-ATPase in relative to thapsigargin by using SGB-LIE method. In short, it runs like this:
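SGB-LIE computation with a surface generalized Born continuum solvent. SERCA coordinates came from one TG-bound monomer of PDB 1IWO, truncated to the transmembrane domain, lumen and the near-membrane cytoplasmic part. Histidine protonation was set to favour H-bonds. Ligands were superimposed on bound TG, with O-8 side chains in the hydrophobic channel. Vacuum minimisation held protein atoms fixed except nonpolar H. LIE parameters were fitted to experimental data for 20 training analogues.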
Target sequence in this assay (O14983 whole entry, looked up): as above

Test [3] has the same target. The test is described as follows: Inhibitory activity against sarco- endoplasmic reticulum calcium-ATPase.
Target sequence in this assay (O14983 whole entry): as the sequence (O14983 whole entry, looked up) above
For test [4] the target is unchanged. The test is described as follows: Inhibitory potency against sarco- endoplasmic reticulum calcium-ATPase in relative to thapsigargin.
Target sequence in this assay (O14983 whole entry, looked up): as above

For the molecule `CCCCCCCC(=O)O[C@@H]1C(=O)C(C)=C2[C@H]1[C@@](C)(OC(C)=O)C[C@H](OC(=O)CCCCCCCCCCC(=O)O)[C@@]1(O)[C@H]2OC(=O)[C@@]1(C)O`, the RIC50 was 0.25 in test [1] and 2.08 in test [2]. Besides, the IC50 (commonly the concentration that gives 50% inhibition) in test [3] was 2.08 nM.

Consider `CCCCCCCC(=O)O[C@@H]1C(=O)C(C)=C2[C@H]1[C@@](C)(OC(C)=O)C[C@H](OC(=O)CCC)[C@@]1(O)[C@H]2OC(=O)[C@@]1(C)O`, for which, in test [4], the RIC50 worked out at 0.015.

With `C/C=C(/C)C(=O)O[C@H]1C(C)=C2[C@H]([C@@H]1OC(=O)CCCCCCC)[C@@](C)(OC(C)=O)C[C@H](OC(=O)CCCCCCCCCCCNC(=O)[C@@H](N)CO)[C@@]1(O)[C@H]2O[C@H](O)[C@@]1(C)O`, the RIC50 in test [4] was 1.25.

Consider `C/C=C(/C)C(=O)O[C@H]1C(C)=C2[C@H]([C@@H]1OC(=O)CCCCCCC)[C@@](C)(OC(C)=O)C[C@H](OC(=O)/C=C/c1ccc(NC(=O)OC(C)(C)C)cc1)[C@@]1(O)[C@H]2O[C@H](O)[C@@]1(C)O`, for which the RIC50 in test [4] turned out to be 0.54.

As to `C/C=C(/C)C(=O)O[C@H]1C(C)=C2[C@H]([C@@H]1OC(=O)CCCCC)[C@@](C)(OC(C)=O)C[C@H](OC(=O)CCC)[C@@]1(O)[C@H]2O[C@H]2O[C@H](OCC)O[C@]21C`, the RIC50 in test [4] was determined as 0.4.

`CCCCCCCC(=O)O[C@@H]1C(=O)C(C)=C2[C@H]1[C@@](C)(OC(C)=O)C[C@H](OC(=O)CCCCCCCCCCCNC(=O)CCC(N)C(=O)O)[C@@]1(O)[C@H]2OC(=O)[C@@]1(C)O` (some centres not stated): the RIC50 in test [1] is 0.83; in test [2], 5. For the same molecule, in test [3], the IC50 amounted to 1.2 nM.

With `C/C=C(/C)C(=O)O[C@H]1C(C)=C2[C@H]([C@@H]1OC(=O)CCCCCCC)[C@@](C)(OC(C)=O)C[C@H](OC(=O)CCCCCN)[C@@]1(O)[C@H]2O[C@H](O)[C@@]1(C)O`, in test [4], the RIC50 stood at 0.01.

`CCCCCCCC(=O)O[C@@H]1C(=O)C(C)=C2[C@H]1[C@@](C)(OC(C)=O)C[C@H](OC(=O)CCCC(=O)O)[C@@]1(O)[C@H]2OC(=O)[C@@]1(C)O`: the RIC50 was 0.02 in test [1] and 0.31 in test [2]. In test [3], the IC50 came out at 19.8 nM.

With `C/C=C(/C)C(=O)O[C@H]1C(C)=C2[C@H]([C@@H]1OC(=O)CCCCCCC)[C@@](C)(OC(C)=O)C[C@H](OC(=O)CCC)[C@@]1(O)[C@H]2OC(=O)[C@@]1(C)O` (stereo in doubt; form 1), the RIC50 in test [4] is 1.

For `C/C=C(\C)C(=O)O[C@H]1C(C)=C2[C@H]([C@@H]1OC(=O)CCCCCCC)[C@@](C)(O)C[C@H](OC(=O)CCC)[C@@]1(O)[C@H]2OC(=O)[C@@]1(C)O`, in test [4], the RIC50 was 0.02.

In the case of `C/C=C(\C)C(=O)O[C@H]1C(C)=C2[C@H]([C@@H]1OC(=O)CCCCCCC)[C@@](C)(OC(C)=O)C[C@H](OC(=O)CCC)[C@@]1(OC(C)=O)[C@H]2OC(=O)[C@@]1(C)O`, the RIC50 in test [4] came to 0.36.

On to `C/C=C(/C)C(=O)O[C@H]1C(C)=C2[C@H]([C@@H]1OC(=O)CCCCCCC)[C@@](C)(OC(C)=O)C[C@H](OC(=O)/C=C/c1ccc(N)cc1)[C@@]1(O)[C@H]2O[C@H](O)[C@@]1(C)O`, for which the RIC50 in test [4] came to 0.59.

Consider `C/C=C(/C)C(=O)O[C@H]1C(C)=C2[C@H]([C@@H]1OC(=O)CCCCC)[C@@](C)(OC(C)=O)C[C@H](OC(=O)CCC)[C@@]1(O)[C@H]2O[C@@H](OCC)[C@@]1(C)O`, for which, in test [4], the RIC50 is 0.52.

`C/C=C(/C)C(=O)O[C@H]1C(C)=C2[C@H]([C@@H]1OC(=O)CCCCCCC)[C@@](C)(OC(C)=O)C[C@H](OC(=O)CCc1ccc(NC(=O)OC(C)(C)C)cc1)[C@@]1(O)[C@H]2O[C@H](O)[C@@]1(C)O`: the RIC50 in test [4] came to 0.52.

With `C/C=C(/C)C(=O)O[C@H]1C(C)=C2[C@H]([C@@H]1O)[C@@](C)(O)C[C@H](OC(=O)CCC)[C@@]1(O)[C@H]2O[C@H]2OC(C)(C)O[C@]21C`, the RIC50 in test [4] was determined as 0.0002.

`C/C=C(/C)C(=O)O[C@H]1C(C)=C2[C@H]([C@@H]1OC(=O)CCCCCCC)[C@@](C)(OC(C)=O)C[C@H](OC(=O)CCCCCCCCCCCN)[C@@]1(O)[C@H]2O[C@H](O)[C@@]1(C)O`: in test [4], the RIC50 came to 0.384.

`C/C=C(/C)C(=O)O[C@H]1C(C)=C2[C@H]([C@@H]1OC(=O)CCCCC)[C@@](C)(OC(C)=O)C[C@H](OC(=O)CCC)[C@@]1(O)[C@H]2O[C@H]2O[C@@H](OCC)O[C@]21C`: in test [4], the RIC50 was 0.02.

In the case of `C/C=C(/C)C(=O)O[C@H]1C(C)=C2[C@H]([C@@H]1OC(=O)CCCCCCC)[C@@](C)(OC(C)=O)C[C@H](OC(=O)c1ccc(N)cc1)[C@@]1(O)[C@H]2O[C@H](O)[C@@]1(C)O`, the RIC50 in test [4] stood at 0.59.

Regarding `C/C=C(/C)C(=O)O[C@H]1C(C)=C2[C@H]([C@@H]1OC(=O)CCCCCCC)[C@@](C)(OC(C)=O)C[C@H](OC(=O)CCCCCC(=O)Nc1ccc(C)c(N)c1)[C@@]1(O)[C@H]2O[C@H](O)[C@@]1(C)O`, the RIC50 in test [4] stood at 0.22.

`C/C=C(/C)C(=O)O[C@H]1C(C)=C2[C@H]([C@@H]1OC(=O)CCCCCCC)[C@@](C)(OC(C)=O)C[C@H](OC(=O)CCCCCCCCCCCNC(=O)[C@@H](N)CC(C)C)[C@@]1(O)[C@H]2O[C@H](O)[C@@]1(C)O`: in test [4], the RIC50 is 0.294.

With `C/C=C(/C)C(=O)O[C@H]1C(C)=C2[C@H]([C@@H]1OC(=O)CCCCCCC)[C@@](C)(OC(C)=O)C[C@H](OC(=O)CCC(=O)Nc1ccc(C)c(N)c1)[C@@]1(O)[C@H]2O[C@H](O)[C@@]1(C)O`, the RIC50 in test [4] is 0.003.

In the case of `C/C=C(/C)C(=O)O[C@H]1C(C)=C2[C@H]([C@@H]1OC(=O)CCCCCCC)[C@@](C)(OC(C)=O)C[C@H](OC(=O)CCc1ccc(N)cc1)[C@@]1(O)[C@H]2O[C@H](O)[C@@]1(C)O`, the RIC50 in test [4] stood at 0.68.

In the case of `C/C=C(/C)C(=O)O[C@H]1C(C)=C2[C@H]([C@@H]1OC(=O)CCCCCCC)[C@@](C)(O)C[C@H](OC(=O)CCCCCCC)[C@@]1(O)[C@H]2OC(O)[C@@]1(C)O` (some centres not stated), the RIC50 in test [4] amounted to 0.08.

`C/C=C(/C)C(=O)O[C@H]1C(C)=C2[C@H]([C@@H]1OC(=O)CCCCC)[C@@](C)(OC(C)=O)C[C@H](OC(=O)CCC)[C@@]1(O)[C@H]2O[C@H](OCC)[C@@]1(C)O`: the RIC50 in test [4] was found to be 0.85.

As to `C/C=C(/C)C(=O)O[C@H]1C(C)=C2[C@H]([C@@H]1OC(=O)CCCCCCC)[C@@](C)(OC(C)=O)C[C@H](OC(=O)CCCCCCCCCCN)[C@@]1(O)[C@H]2O[C@H](O)[C@@]1(C)O`, in test [4], the RIC50 stood at 0.333.

`C/C=C(/C)C(=O)O[C@H]1C(C)=C2[C@H]([C@@H]1OC(=O)CCCCC)[C@@](C)(O)C[C@H](OC(=O)CCC)[C@@]1(O)[C@H]2O[C@H]2OC(C)(C)O[C@]21C`: the RIC50 in test [4] was 0.002.

Consider `C/C=C(/C)C(=O)O[C@H]1C(C)=C2[C@H]([C@@H]1OC(=O)CCCCCCC)[C@@](C)(OC(C)=O)C[C@H](OC(=O)CCCc1ccc(N)cc1)[C@@]1(O)[C@H]2O[C@H](O)[C@@]1(C)O`, for which the RIC50 in test [4] was determined as 0.6.

In the case of `CCCCCCCCO[C@@H]1C(C)=C2[C@H]([C@@H]1OC(=O)CCCCCCC)[C@@](C)(OC(C)=O)C[C@H](OC(=O)CCC)[C@@]1(O)[C@H]2OC(=O)[C@@]1(C)O`, the RIC50 in test [4] was determined as 0.002.

Take `C/C=C(/C)C(=O)O[C@H]1C(C)=C2[C@H]([C@@H]1OC(=O)CCCCCCC)[C@@](C)(OC(C)=O)C[C@H](OC(=O)CCCCCNC(=O)[C@@H](N)CC(C)C)[C@@]1(O)[C@H]2O[C@H](O)[C@@]1(C)O`: the RIC50 in test [4] turned out to be 0.004.

`C/C=C(/C)C(=O)O[C@H]1C(C)=C2[C@H]([C@@H]1OC(=O)CCCCC)[C@@](C)(OC(C)=O)C[C@H](OC(=O)CCC)[C@@]1(O)[C@H]2OC(=O)[C@@]1(C)O`: the RIC50 in test [4] worked out at 0.98.

For `C/C=C(/C)C(=O)O[C@H]1C(C)=C2[C@H]([C@@H]1OC(=O)CCCCCCC)[C@@](C)(OC(C)=O)C[C@H](OC(=O)CCC)[C@@]1(O)[C@H]2O[C@H]2O[C@]21C`, the RIC50 in test [4] came to 0.186.

As to `C/C=C(/C)C(=O)O[C@H]1C(C)=C2[C@H]([C@@H]1OC(=O)CCCCCCC)[C@@](C)(OC(C)=O)C[C@H](OC(=O)CCCCCCCCCCCNC(=O)[C@H](C)N)[C@@]1(O)[C@H]2O[C@H](O)[C@@]1(C)O`, in test [4], the RIC50 was 0.833.

With `C/C=C(/C)C(=O)O[C@H]1C(C)=C2[C@H]([C@@H]1OC(=O)CCCCCCC)[C@@](C)(OC(C)=O)C[C@@H](OC(=O)CCC)[C@@]1(O)[C@H]2OC(=O)[C@@]1(C)O`, the RIC50 in test [4] was found to be 0.0003.

For the molecule `C/C=C(/C)C(=O)O[C@H]1C(C)=C2[C@H]([C@@H]1OC(=O)CCCCCCC)[C@@](C)(OC(C)=O)C[C@H](OC(=O)CCCCCCN)[C@@]1(O)[C@H]2O[C@H](O)[C@@]1(C)O`, the RIC50 in test [4] was found to be 0.011.

`C/C=C(\C)C(=O)O[C@H]1C(C)=C2[C@H]([C@@H]1OC(=O)CCCCCCC)[C@@](C)(OC(C)=O)C[C@H](OC(=O)CCC)[C@@]1(OC(C)=O)[C@H]2OC(=O)[C@@]1(C)OC(C)=O`: in test [4], the RIC50 came out at 0.07.

With `CCCCCCCC(=O)O[C@H]1[C@H]2C(=C(C)[C@@H]1OC(=O)CCCCCCC)[C@@H]1OC(=O)[C@@](C)(O)[C@@]1(O)[C@@H](OC(=O)CCC)C[C@]2(C)OC(C)=O`, the RIC50 in test [4] worked out at 0.09.

As to `C/C=C(/C)C(=O)O[C@H]1C(C)=C2[C@H]([C@@H]1OC(=O)CCCCC)[C@@](C)(OC(C)=O)C[C@H](OC(=O)CCC)[C@@]1(O)[C@H]2O[C@H]2OCO[C@]21C`, in test [4], the RIC50 was found to be 0.06.

Consider `C/C=C(/C)C(=O)O[C@H]1C(C)=C2[C@H]([C@@H]1OC(=O)CCCCCCC)[C@@](C)(OC(C)=O)C[C@H](OC(=O)CCC)[C@@]1(O)[C@H]2OC(=O)[C@@]1(C)O` (stereo in doubt; form 2), for which the RIC50 in test [4] was found to be 0.67.

Turning to `C/C=C(/C)C(=O)O[C@H]1C(C)=C2[C@H]([C@@H]1OC(=O)CCCCCCC)[C@@](C)(OC(C)=O)C[C@H](O)[C@@]1(O)[C@H]2O[C@H](O)[C@@]1(C)O`, the RIC50 in test [4] amounted to 0.19.

On to `C/C=C(\C)C(=O)O[C@H]1C(C)=C2[C@H]([C@@H]1OC(=O)CCCCCCC)[C@@](C)(OC(C)=O)C[C@H](OC(=O)CCC)[C@@]1(O)[C@H]2OC(=O)[C@@]1(C)OC(C)=O`, for which the RIC50 in test [4] was found to be 0.4.

Consider `C/C=C(/C)C(=O)O[C@H]1C(C)=C2[C@H]([C@@H]1OC(=O)CCCCCCC)[C@@](C)(OC(C)=O)C[C@H](OC(=O)CCCCCCCN)[C@@]1(O)[C@H]2O[C@H](O)[C@@]1(C)O`, for which the RIC50 in test [4] was determined as 0.059.
